Data on 20 compounds can be found in ChEMBL document CHEMBL4002592, “Piperlongumine derived cyclic sulfonamides (sultams): Synthesis and in vitro exploration for therapeutic potential against HeLa cancer cell lines” (2017).

Format in all cases: functional
In assay [1] the test system is HeLa. The assay is described as follows: Cytotoxicity against human HeLa cells assessed as cell growth at 10^-4 M after 48 hrs by SRB assay relative to control. Particulars: read-out: Activity. The essentials: (§1)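 HeLa (NCI source) kept in RPMI 1640 with 10% FBS and 2 mM L-glutamine, 37°C, 5% CO2. Cells seeded at 5,000/well, incubated overnight, then exposed 48 h to drug at final 10^-4 to 10^-7 M from 10^-2 M DMSO stock. Fixed with 10% TCA, stained with 0.4% SRB for 20 min, dye dissolved in 10 mM Tris, OD 540 nm. % growth = 100×(T–T₀)/(C–T₀). Mean of three experiments.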
In general terms: Sulforhodamine B stains cellular protein and so reports cell mass.

Assay [2] deals with HeLa. In words: Cytotoxicity against human HeLa cells assessed as cell growth at 10^-7 M after 48 hrs by SRB assay relative to control. Particulars: read-out: Activity. A digest of the protocol:
as §1

The subject of assay [3] is HeLa. The assay is described as follows: Cytotoxicity against human HeLa cells assessed as cell growth at 10^-5 M after 48 hrs by SRB assay relative to control. Conditions: read-out: Activity. The essentials: as §1
In assay [4] the test system is HeLa. In words: Cytotoxicity against human HeLa cells assessed as growth inhibition after 48 hrs by SRB assay. The essentials: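 HeLa in RPMI 1640/10% FBS/2 mM glutamine, seeded at 5,000 cells/well overnight, then treated 48 h at final 10^-4 to 10^-7 M (DMSO stock 10^-2 M). Read by SRB: TCA fixation, 0.4% SRB stain, Tris solubilisation, OD 540 nm. Growth corrected for time-zero OD. Mean % growth plotted against molar concentration; GI50 taken as the concentration giving 50% growth inhibition.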

Assay [5] relates to HeLa. In words: Cytotoxicity against human HeLa cells assessed as cell growth at 10^-6 M after 48 hrs by SRB assay relative to control. Particulars: read-out: Activity. The essentials: as §1

Structures are written as SMILES. Counter-ions that a name gives are not always drawn. Where only a bound is given, the exact number is not on record here.

As a reminder, the GI50 is the concentration giving 50% growth inhibition. Consider `O=C(/C=C/c1c(Cl)nc2ccccn12)N1CCC=CS1(=O)=O`, for which, in the assay on HeLa [1], the growth at 100 µM is -78.5%. Also, the growth at 0.1 µM with HeLa [2] was 87%. Further, in the assay on HeLa [3], the growth at 10 µM came out at 20.6%. Further, in the assay on HeLa [4], the 50% growth inhibitory concentration (GI50) was 8.2 µM and the “growth inhibition (GI)” value is “Dose-dependent effect”. Also, the growth at 1 µM with HeLa [5] came to 59%.
`Cc1ccc(C(=O)N2CCC=CS2(=O)=O)cc1[N+](=O)[O-]`: in the assay with HeLa [1], the growth at 100 µM is -11.2%. Further, the growth at 0.1 µM in the assay on HeLa [2] was found to be 97.1%. Further, the growth at 10 µM in the assay on HeLa [3] was 67.6%. In the assay on HeLa [4], the 50% growth inhibitory concentration (GI50) turned out to be 39.2 µM and the “growth inhibition (GI)” value was “Dose-dependent effect”. In addition, the growth at 1 µM with HeLa [5] turned out to be 93.7%.
As for `O=C(/C=C/c1ccc([N+](=O)[O-])cc1)N1CCC=CS1(=O)=O`, in the assay with HeLa [1], the growth at 100 µM was -71.6%. Further, the growth at 0.1 µM in the assay on HeLa [2] turned out to be 100%. For the same compound, the growth at 10 µM in the assay on HeLa [3] came to 59%. Further, in the assay with HeLa [4], the 50% growth inhibitory concentration (GI50) worked out at 24.4 µM and the “growth inhibition (GI)” value was “Dose-dependent effect”. Also, the growth at 1 µM in the assay on HeLa [5] worked out at 90.4%.
With `Cc1ccc(/C=C/C(=O)N2CCC=CS2(=O)=O)cc1`, the growth at 100 µM in the assay with HeLa [1] is -33.5%. In the assay on HeLa [2], the growth at 0.1 µM amounted to 86.8%. For the same compound, the growth at 10 µM in the assay on HeLa [3] was found to be 26.3%. In the assay on HeLa [4], the GI50 was found to be 18.6 µM and the “growth inhibition (GI)” value was “Dose-dependent effect”. In addition, the growth at 1 µM with HeLa [5] was found to be 81.4%.
As to `O=C(/C=C/c1ccccc1F)N1CCC=CS1(=O)=O`, in the assay with HeLa [1], the growth at 100 µM was -75.3%. In the assay on HeLa [2], the growth at 0.1 µM is 78.5%. The growth at 10 µM with HeLa [3] amounted to 52.4%. Also, in the assay on HeLa [4], the GI50 was found to be 13.7 µM and the “growth inhibition (GI)” value was “Dose-dependent effect”. Also, in the assay on HeLa [5], the growth at 1 µM was 62.3%.
`COc1cc(/C=C/C(=O)N2CCC=CS2(=O)=O)cc(OC)c1`: the growth at 100 µM with HeLa [1] is -78.4%. In addition, the growth at 0.1 µM in the assay with HeLa [2] is 82.5%. Further, in the assay with HeLa [3], the growth at 10 µM was -60.1%. Further, in the assay on HeLa [4], the GI50 is under 0.1 µM and the “growth inhibition (GI)” value was “Dose-dependent effect”. The growth at 1 µM in the assay with HeLa [5] was 32.5%.
Regarding `COc1ccccc1/C=C/C(=O)N1CCC=CS1(=O)=O`, the growth at 100 µM in the assay on HeLa [1] is -80.1%. For the same compound, the growth at 0.1 µM with HeLa [2] turned out to be 76.7%. The growth at 10 µM with HeLa [3] worked out at 14.6%. For the same compound, in the assay on HeLa [4], the concentration for 50% growth inhibition (GI50) amounted to 0.1 µM and the “growth inhibition (GI)” value is “Dose-dependent effect”. Besides, the growth at 1 µM with HeLa [5] worked out at 35%.
Take `O=C(/C=C/c1cccc(C(F)(F)F)c1)N1CCC=CS1(=O)=O`: the growth at 100 µM in the assay on HeLa [1] was -64.8%. The growth at 0.1 µM in the assay on HeLa [2] came to 95.5%. Further, in the assay with HeLa [3], the growth at 10 µM was 34.9%. Moreover, in the assay with HeLa [4], the 50% growth inhibitory concentration (GI50) is 19.6 µM and the “growth inhibition (GI)” value was “Dose-dependent effect”. For the same compound, in the assay with HeLa [5], the growth at 1 µM came to 86.3%.
Turning to `O=C(/C=C/c1ccoc1)N1CCC=CS1(=O)=O`, the growth at 100 µM with HeLa [1] is -78.1%. Moreover, the growth at 0.1 µM with HeLa [2] was determined as 92%. In addition, in the assay with HeLa [3], the growth at 10 µM worked out at 57.7%. In the assay with HeLa [4], the GI50 was 20.3 µM and the “growth inhibition (GI)” value is “Dose-dependent effect”. Besides, the growth at 1 µM in the assay on HeLa [5] worked out at 80.2%.
On to `O=C(/C=C/c1cccs1)N1CCC=CS1(=O)=O`, for which the growth at 100 µM with HeLa [1] is -75.3%. In addition, the growth at 0.1 µM in the assay on HeLa [2] came to 92.1%. Moreover, the growth at 10 µM in the assay with HeLa [3] worked out at 53.4%. Further, in the assay with HeLa [4], the GI50 was determined as 18.8 µM and the “growth inhibition (GI)” value is “Dose-dependent effect”. Also, the growth at 1 µM with HeLa [5] is 74.2%.
As to `COc1cc(/C=C/C(=O)N2CCC=CS2(=O)=O)cc(OC)c1OC`, in the assay with HeLa [1], the growth at 100 µM is -80.6%. In addition, the growth at 0.1 µM in the assay on HeLa [2] worked out at 79.8%. Besides, the growth at 10 µM in the assay with HeLa [3] is 46.8%. In the assay on HeLa [4], the GI50 amounted to 14.3 µM and the “growth inhibition (GI)” value was “Dose-dependent effect”. The growth at 1 µM with HeLa [5] amounted to 71.4%.
`O=C(/C=C/c1cccc(-c2ccccc2)c1)N1CCC=CS1(=O)=O`: the growth at 100 µM in the assay on HeLa [1] was -63%. In the assay on HeLa [2], the growth at 0.1 µM amounted to 97.6%. Also, the growth at 10 µM with HeLa [3] was determined as 32.9%. In the assay with HeLa [4], the concentration for 50% growth inhibition (GI50) amounted to 19.8 µM and the “growth inhibition (GI)” value is “Dose-dependent effect”. The growth at 1 µM with HeLa [5] stood at 86.5%.
In the case of `COc1ccc(/C=C/C(=O)N2CCC=CS2(=O)=O)cc1`, the growth at 100 µM with HeLa [1] is -55.3%. For the same compound, the growth at 0.1 µM in the assay on HeLa [2] was determined as 84.7%. In the assay with HeLa [3], the growth at 10 µM was found to be 68.1%. In the assay on HeLa [4], the GI50 turned out to be 24.4 µM and the “growth inhibition (GI)” value was “Dose-dependent effect”. For the same compound, the growth at 1 µM in the assay with HeLa [5] was found to be 83.8%.
Turning to `COc1cccc(/C=C/C(=O)N2CCC=CS2(=O)=O)c1`, the growth at 100 µM with HeLa [1] is -79.7%. The growth at 0.1 µM in the assay on HeLa [2] came out at 90.8%. Further, in the assay on HeLa [3], the growth at 10 µM amounted to 68.7%. Besides, in the assay on HeLa [4], the concentration for 50% growth inhibition (GI50) was found to be 23.7 µM and the “growth inhibition (GI)” value is “Dose-dependent effect”. Moreover, in the assay on HeLa [5], the growth at 1 µM was found to be 92.2%.
Consider `COc1cccc2c1C(=O)c1c(O)c3c(c(O)c1C2=O)C[C@@](O)(C(=O)CO)C[C@@H]3O[C@H]1C[C@H](N)[C@H](O)[C@H](C)O1` [DOXORUBICIN HYDROCHLORIDE], for which the growth at 100 µM with HeLa [1] was -84.6%. The growth at 0.1 µM in the assay with HeLa [2] is -76.8%. For the same compound, the growth at 10 µM in the assay with HeLa [3] was -84.1%. Moreover, in the assay on HeLa [4], the 50% growth inhibitory concentration (GI50) is under 0.1 µM. Also, the growth at 1 µM in the assay on HeLa [5] is -82.9%.
With `O=C(/C=C/c1ccc(Cl)cc1)N1CCC=CS1(=O)=O`, the growth at 100 µM with HeLa [1] is -30.5%. For the same compound, the growth at 0.1 µM with HeLa [2] is 90.7%. In addition, in the assay with HeLa [3], the growth at 10 µM came out at 53.5%. Besides, in the assay with HeLa [4], the GI50 worked out at 26.4 µM and the “growth inhibition (GI)” value is “Dose-dependent effect”. Also, the growth at 1 µM in the assay on HeLa [5] came out at 80.2%.
In the case of `O=C(c1cccc(Cl)c1)N1CCC=CS1(=O)=O`, in the assay on HeLa [1], the growth at 100 µM was 10.8%. For the same compound, the growth at 0.1 µM with HeLa [2] turned out to be 100%. Further, the growth at 10 µM with HeLa [3] stood at 55.4%. For the same compound, in the assay with HeLa [4], the GI50 amounted to 45.4 µM and the “growth inhibition (GI)” value is “Dose-dependent effect”. In addition, the growth at 1 µM in the assay with HeLa [5] is 86.7%.
For the compound `Cc1cccc(/C=C/C(=O)N2CCC=CS2(=O)=O)c1`, the growth at 100 µM in the assay with HeLa [1] was -67.1%. Moreover, the growth at 0.1 µM in the assay with HeLa [2] amounted to 99.9%. In the assay with HeLa [3], the growth at 10 µM worked out at 35%. In the assay on HeLa [4], the GI50 was found to be 20.7 µM and the “growth inhibition (GI)” value was “Dose-dependent effect”. Moreover, the growth at 1 µM with HeLa [5] turned out to be 89.5%.
In the case of `O=C(/C=C/c1cccc(F)c1)N1CCC=CS1(=O)=O`, the growth at 100 µM in the assay with HeLa [1] is -69%. The growth at 0.1 µM in the assay with HeLa [2] was determined as 96.8%. Moreover, the growth at 10 µM in the assay with HeLa [3] is -39.2%. Further, in the assay on HeLa [4], the GI50 is under 0.1 µM and the “growth inhibition (GI)” value is “Dose-dependent effect”. For the same compound, in the assay with HeLa [5], the growth at 1 µM was found to be 42.4%.
With `O=C(/C=C/c1c[nH]c2ccc(F)cc12)N1CCC=CS1(=O)=O`, the growth at 100 µM with HeLa [1] was -48%. Also, in the assay with HeLa [2], the growth at 0.1 µM amounted to 90.4%. Also, the growth at 10 µM in the assay with HeLa [3] worked out at 25.3%. In the assay on HeLa [4], the concentration for 50% growth inhibition (GI50) worked out at 18.8 µM and the “growth inhibition (GI)” value is “Dose-dependent effect”. Also, the growth at 1 µM with HeLa [5] came to 87.6%.
